In ChEMBL document CHEMBL4699398, “The synthesis and biological evaluation of sanguinarine derivatives as anti-non-small cell lung cancer agents” (RSC Med Chem, 2020):
pIC50: −log10 of the molar value. Calls of active or inactive are those of the source. The calls are words filed in the database; no cut-off is given here.

Tests used:
NCI-H1975 [1] = test: Induction of cell cycle arrest in human H1975 cells assessed as accumulation in G0/G1 phase at 0.3 uM incubated for 24 hrs by […] propidium iodide staining based flow cytometry (reference value: 62.86 %); assay type: functional
NCI-H1975 [2] = test: Induction of cell cycle arrest in human H1975 cells assessed as accumulation in G2/M phase at 1 uM incubated for 24 hrs by […] propidium iodide staining based flow cytometry (reference value: 21.00 %); assay type: functional
A549 [3] = test: Induction of apoptosis in human A549 cells assessed as increase in phosphorylated Akt level at 0.1 to 3 uM incubated for 24 hrs by Western blot analysis; assay type: functional, cell-based; conditions: dose microM 0.1-3, time 24.0 hrs
How it was run: (§1)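 After treatment, cells harvested and lysed in RIPA buffer; equal protein loaded on 12% SDS-PAGE and transferred to PVDF; blocked in 5% milk 2 h at room temperature; primary antibodies (AKT, p-AKT, cleaved caspase-3, cleaved caspase-9, PARP; GAPDH loading control) overnight at 4 °C; HRP secondaries 2 h at room temperature; chemiluminescent detection.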

A549 [4] = test: Induction of apoptosis in human A549 cells assessed as late apoptotic cells at 1 uM after 48 hrs by Annexin V-FITC/7-AAD staining based flow cytometric method (reference value: 2.94 %); assay type: functional
NCI-H1975 [5] = test: Induction of apoptosis in human H1975 cells assessed as late apoptotic cells at 3 uM after 48 hrs by Annexin V-FITC/7-AAD staining based flow cytometric method (reference value: 4.63 %); assay type: functional
NCI-H1975 [6] = test: Induction of apoptosis in human H1975 cells assessed as viable cells at 3 uM after 48 hrs by Annexin V-FITC/7-AAD staining based flow cytometric method (reference value: 88.02 %); assay type: functional; conditions: read-out: Activity
NCI-H1975 [7] = test: Induction of apoptosis in human H1975 cells assessed as increase in phosphorylated Akt level at 0.1 to 3 uM incubated for 24 hrs by Western blot analysis; assay type: functional, cell-based; conditions: dose microM 0.1-3, time 24.0 hrs; how it was run: as §1
NCI-H1975 [8] = test: Antiproliferative activity against human H1975 cells assessed as inhibition of cell growth incubated for 72 hrs by CCK-8 assay; conditions: NCI-H1975, 72 h
NCI-H1975 [9] = test: Induction of apoptosis in human H1975 cells assessed as early apoptotic cells at 1 uM after 48 hrs by Annexin-V-FITC/7-AAD staining based flow cytometric method (reference value: 6.50 %); assay type: functional
NCI-H1975 [10] = test: Induction of cell cycle arrest in human H1975 cells assessed as accumulation in S phase at 3 uM incubated for 24 hrs by […] propidium iodide staining based flow cytometry (reference value: 14.13 %); assay type: functional
NCI-H1975 [11] = test: Induction of cell cycle arrest in human H1975 cells assessed as accumulation in G2/M phase at 3 uM incubated for 24 hrs by […] propidium iodide staining based flow cytometry (reference value: 21.00 %); assay type: functional
A549 [12] = test: Induction of cell cycle arrest in human A549 cells assessed as accumulation in S phase at 3 uM incubated for 24 hrs by […] propidium iodide staining based flow cytometry (reference value: 14.16 %); assay type: functional
NCI-H1975 [13] = test: Induction of cell cycle arrest in human H1975 cells assessed as accumulation in G2/M phase at 0.3 uM incubated for 24 hrs by […] propidium iodide staining based flow cytometry (reference value: 21.00 %); assay type: functional
NCI-H1975 [14] = test: Induction of apoptosis in human H1975 cells assessed as necrotic cells at 0.3 uM after 48 hrs by Annexin V-FITC/7-AAD staining based flow cytometric method (reference value: 0.85 %); assay type: functional
A549 [15] = test: Induction of apoptosis in human A549 cells assessed as late apoptotic cells at 0.3 uM after 48 hrs by Annexin V-FITC/7-AAD staining based flow cytometric method (reference value: 2.94 %); assay type: functional
NCI-H1975 [16] = test: Induction of cell cycle arrest in human H1975 cells assessed as accumulation in G0/G1 phase at 3 uM incubated for 24 hrs by […] propidium iodide staining based flow cytometry (reference value: 62.86 %); assay type: functional
A549 [17] = test: Induction of apoptosis in human A549 cells assessed as necrotic cells at 1 uM after 48 hrs by Annexin V-FITC/7-AAD staining based flow cytometric method (reference value: 0.70 %); assay type: functional
A549 [18] = test: Induction of cell cycle arrest in human A549 cells assessed as accumulation in G2/M phase at 0.3 uM incubated for 24 hrs by […] propidium iodide staining based flow cytometry (reference value: 22.46 %); assay type: functional
A549 [19] = test: Induction of apoptosis in human A549 cells assessed as viable cells at 0.3 uM after 48 hrs by Annexin V-FITC/7-AAD staining based flow cytometric method (reference value: 93.10 %); assay type: functional; conditions: read-out: Activity
A549 [20] = test: Induction of cell cycle arrest in human A549 cells assessed as accumulation in G2/M phase at 3 uM incubated for 24 hrs by […] propidium iodide staining based flow cytometry (reference value: 22.46 %); assay type: functional
NCI-H1975 [21] = test: Induction of apoptosis in human H1975 cells assessed as increase in cleaved caspase-3 level at 0.1 to 3 uM incubated for 24 hrs by Western blot analysis; assay type: functional, cell-based; conditions: dose microM 0.1-3, time 24.0 hrs; how it was run: as §1
A549 [22] = test: Induction of cell cycle arrest in human A549 cells assessed as accumulation in G0/G1 phase at 3 uM incubated for 24 hrs by […] propidium iodide staining based flow cytometry (reference value: 63.11 %); assay type: functional
NCI-H1975 [23] = test: Induction of apoptosis in human H1975 cells assessed as early apoptotic cells at 3 uM after 48 hrs by Annexin V-FITC/7-AAD staining based flow cytometric method (reference value: 6.50 %); assay type: functional
A549 [24] = test: Antiproliferative activity against human A549 cells assessed as inhibition of cell growth incubated for 72 hrs by CCK-8 assay; conditions: A549, 72 h
A549 [25] = test: Induction of apoptosis in human A549 cells assessed as early apoptotic cells at 1 uM after 48 hrs by Annexin V-FITC/7-AAD staining based flow cytometric method (reference value: 3.26 %); assay type: functional
NCI-H1975 [26] = test: Induction of apoptosis in human H1975 cells assessed as necrotic cells at 1 uM after 48 hrs by Annexin V-FITC/7-AAD staining based flow cytometric method (reference value: 0.85 %); assay type: functional
NCI-H1975 [27] = test: Induction of cell cycle arrest in human H1975 cells assessed as accumulation in S phase at 0.3 uM incubated for 24 hrs by […] propidium iodide staining based flow cytometry (reference value: 14.13 %); assay type: functional
NCI-H1975 [28] = test: Induction of apoptosis in human H1975 cells assessed as increase in cleaved caspase-9 level at 0.1 to 3 uM incubated for 24 hrs by Western blot analysis; assay type: functional, cell-based; conditions: dose microM 0.1-3, time 24.0 hrs; how it was run: as §1
NCI-H1975 [29] = test: Induction of cell cycle arrest in human H1975 cells assessed as accumulation in S phase at 1 uM incubated for 24 hrs by […] propidium iodide staining based flow cytometry (reference value: 14.13 %); assay type: functional
A549 [30] = test: Induction of apoptosis in human A549 cells assessed as viable cells at 3 uM after 48 hrs by Annexin V-FITC/7-AAD staining based flow cytometric method (reference value: 93.10 %); assay type: functional; conditions: read-out: Activity

`CN1c2c(ccc3cc4c(cc23)OCO4)-c2ccc3c(c2C1N1CCOCC1)OCO3` (stereo not given) was tested. Which Activity (NCI-H1975 [1]) did it give?
Its Activity is 62.04%.

What about the Activity (NCI-H1975 [2]) of the same compound?
The Activity was 19.67%.

And the Activity (A549 [3])?
Its Activity is “Active”.

What about the Activity (A549 [4]) of the same compound?
The Activity was 9.4%.

And the Activity (NCI-H1975 [5])?
Its Activity is 90.5%.

What about the viability at 3 µM (NCI-H1975 [6]) of the same compound?
Its viability at 3 µM is 1.8%.

What about the Activity (NCI-H1975 [7]) of the same compound?
Its Activity is “Active”.

And the pIC50 (NCI-H1975 [8])?
The pIC50 was 5.94.

And the Activity (NCI-H1975 [9])?
The Activity was 10.59%.

And the Activity (NCI-H1975 [10])?
Its Activity is 8.75%.

And the Activity (NCI-H1975 [11])?
The Activity was 13.21%.

What about the Activity (A549 [12]) of the same compound?
Its Activity is 15.07%.

And the Activity (NCI-H1975 [13])?
The Activity was 23.51%.

What about the Activity (NCI-H1975 [14]) of the same compound?
The Activity was 0.98%.

And the Activity (A549 [15])?
Its Activity is 6.92%.

What about the Activity (NCI-H1975 [16]) of the same compound?
The Activity was 77.7%.

What about the Activity (A549 [17]) of the same compound?
Its Activity is 4.23%.

And the Activity (A549 [18])?
Its Activity is 20.27%.

What about the viability at 0.3 µM (A549 [19]) of the same compound?
Its viability at 0.3 µM is 79.4%.

And the Activity (A549 [20])?
Its Activity is 13.56%.

What about the Activity (NCI-H1975 [21]) of the same compound?
Its Activity is “Active”.

And the Activity (A549 [22])?
Its Activity is 71.21%.

And the Activity (NCI-H1975 [23])?
Its Activity is 3.11%.

What about the pIC50 (A549 [24]) of the same compound?
Its pIC50 is 5.75.

What about the Activity (A549 [25]) of the same compound?
Its Activity is 8.03%.

And the Activity (NCI-H1975 [26])?
Its Activity is 2.8%.

And the Activity (NCI-H1975 [27])?
The Activity was 14.07%.

And the Activity (NCI-H1975 [28])?
Its Activity is “Active”.

And the Activity (NCI-H1975 [29])?
Its Activity is 12.43%.

And the viability at 3 µM (A549 [30])?
Its viability at 3 µM is 0.71%.
